# Results: ChEMBL document CHEMBL1158767, “Cytotoxic steroidal saponins from the rhizomes of Asparagus oligoclonos” (J Nat Prod, 2005)
# What was measured:
# Format in all cases: functional, cell-based
# [1] = tested on: A549; test: Cytotoxicity against human A549 cells by SRB assay
# [2] = tested on: SK-OV-3; test: Cytotoxicity against human SKOV3 cells by SRB assay
# Method in brief: (§1)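 Standard sulforhodamine B assay on a panel of human tumour lines: A549 lung carcinoma, SK-OV-3 ovarian adenocarcinoma (from malignant ascites), SK-MEL-2 malignant melanoma (skin metastasis, thigh), XF-498 central nervous system tumour, and HCT 15 colon adenocarcinoma. Testing was done by an external pharmacology group.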
# [3] = tested on: SK-MEL-2; test: Cytotoxicity against human SK-MEL-2 cells by SRB assay; method in brief: as §1
# [4] = tested on: HCT-15; test: Cytotoxicity against human HCT15 cells by SRB assay; method in brief: as §1
# [5] = tested on: XF498; test: Cytotoxicity against human XF498 cells by SRB assay; method in brief: as §1
Compound,IC50 [1] [µg/mL],IC50 [2] [µg/mL],IC50 [3] [µg/mL],IC50 [4] [µg/mL],IC50 [5] [µg/mL]
C[C@H]1CC[C@@]2(OC1)O[C@H]1C[C@H]3[C@@H]4CC[C@@H]5C[C@@H](O[C@@H]6O[C@H](CO)[C@@H](O)[C@H](O)[C@H]6O[C@@H]6O[C@@H](CO)[C@H](O)[C@H](O)[C@H]6O)CC[C@]5(C)[C@H]4CC[C@]3(C)[C@@]1(O)[C@@H]2C (relative stereo) [ASPAOLIGONIN A],2.25,2.66,2.53,2.59,2.84
C[C@H]1CC[C@@]2(OC1)O[C@H]1C[C@H]3[C@@H]4CC[C@@H]5C[C@@H](O[C@@H]6O[C@H](CO)[C@@H](O[C@@H]7O[C@@H](C)[C@H](O)[C@@H](O)[C@H]7O)[C@H](O)[C@H]6O[C@@H]6OC[C@@H](O)[C@H](O)[C@H]6O)CC[C@]5(C)[C@H]4CC[C@]3(C)[C@@]1(O)[C@@H]2C (relative stereo) [ASPAOLIGONIN B],2.55,2.73,2.59,2.57,2.51
C[C@H]1CC[C@@]2(OC1)O[C@H]1C[C@H]3[C@@H]4CC[C@@H]5C[C@@H](O[C@@H]6O[C@H](CO)[C@@H](O)[C@H](O)[C@H]6O[C@@H]6O[C@@H](CO)[C@H](O)[C@H](O)[C@H]6O)CC[C@]5(C)[C@H]4CC[C@]3(C)[C@H]1[C@@H]2C (relative stereo) [ASPARANIN A],2.05,2.43,2.41,2.47,2.56
COc1cccc2c1C(=O)c1c(O)c3c(c(O)c1C2=O)C[C@@](O)(C(=O)CO)C[C@@H]3O[C@H]1C[C@H](N)[C@H](O)[C@H](C)O1 [DOXORUBICIN],,0.18,0.03,0.08,0.12
